These results are taken from ChEMBL document CHEMBL3102835, “Dimeric unnatural polyproline-rich peptides with enhanced antibacterial activity” (Bioorg Med Chem Lett, 2014).

Series [1] deals with Escherichia coli. The series can be described thus: Antibacterial activity against Escherichia coli by broth microdilution method. It is filed as functional. The method, boiled down: (§1)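 Broth microdilution. E. coli ATCC 25922 or S. aureus ATCC 25923 grown to mid-exponential phase in TSB at 37 °C, 200 rpm. MIC taken as the lowest concentration with no growth.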
For orientation: Dilution methods test growth across graded concentrations, often in twofold steps.

Series [2] concerns Staphylococcus aureus. The series can be described thus: Antibacterial activity against Staphylococcus aureus by broth microdilution method. In kind it is functional. The method, boiled down:
as §1

The subject of series [3] is Escherichia coli. As to the kind of experiment: Antibacterial activity against Escherichia coli ATCC 25922 assessed as release of beta-galactosidase at 20 µM after 1 hr relative to control.
The test system of series [4] is Escherichia coli. The series can be described thus: Drug uptake in Escherichia coli ATCC 25922 assessed as increase in cellular fluorescence at 10 uM after 6 hrs by confocal microscopic analysis. It is filed as ADME, organism-based. Particulars: in vivo; call rule not given here. The method, boiled down: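 E. coli ATCC 25922 grown to mid-exponential phase in MHB at 37 °C, pelleted and resuspended in fresh MHB. Exposed to 10 µM fluorescein-labelled peptide or buffer for 10 min, 1 h or 6 h at 37 °C. Cells washed in PBS, fixed in 10% formalin, stained with 1 µM Hoechst, mounted on poly-lysine coverslips. Confocal imaging at equal laser intensity.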

In series [5] the test system is Escherichia coli. As to the kind of experiment: Antibacterial activity against Escherichia coli ATCC 25922 assessed as release of beta-galactosidase at 5 times MIC after 1 hr relative to control. It is filed as functional.
Series [6] deals with Escherichia coli. As to the kind of experiment: Antibacterial activity against Escherichia coli ATCC 25922 assessed as release of beta-galactosidase after 1 hr relative to control. It is filed as functional. In a few lines: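 Cells washed twice in TSB, then exposed to peptide at 1× or 5× MIC for 1 h at 37 °C. Supernatant collected by cold centrifugation and mixed with ONPG. Release expressed versus buffer control.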

Series [7] in a line: Toxicity in human RBC assessed as hemolysis by measuring hemoglobin release at 1 uM after 1 hr. In kind it is cell-based. Particulars: erythrocyte. In a few lines: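 Fresh human RBCs from healthy volunteers, washed three times in PBS pH 7.4 and used as an 8% (v/v) suspension. Mixed with two-fold serial peptide dilutions and incubated 1 h at 37 °C. Positive controls were melittin and 1% Triton X-100.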

Converted amounts (≈) assume the structure as drawn.

One may read the MIC as the least concentration at which growth counts as inhibited. Read a high MIC as weaker potency. Regarding `CC(=O)NCC(=O)N(CCCCC(=O)NCC(=O)N1CC(OCC(C)C)C[C@H]1C(=O)N1CC(OCCCNC(=N)N)C[C@H]1C(=O)N1CC(OCCCNC(=N)N)C[C@H]1C(=O)N1CC(OCC(C)C)C[C@H]1C(=O)N1CC(OCCCNC(=N)N)C[C@H]1C(=O)N1CC(OCCCNC(=N)N)C[C@H]1C(=O)N1CC(OCC(C)C)C[C@H]1C(=O)N1CC(OCCCNC(=N)N)C[C@H]1C(=O)N1CC(OCCCNC(=N)N)C[C@H]1C(=O)N1CC(OCC(C)C)C[C@H]1C(N)=O)CCCCC(=O)NCC(=O)N1CC(OCC(C)C)C[C@H]1C(=O)N1CC(OCCCNC(=N)N)C[C@H]1C(=O)N1CC(OCCCNC(=N)N)C[C@H]1C(=O)N1CC(OCC(C)C)C[C@H]1C(=O)N1CC(OCCCNC(=N)N)C[C@H]1C(=O)N1CC(OCCCNC(=N)N)C[C@H]1C(=O)N1CC(OCC(C)C)C[C@H]1C(=O)N1CC(OCCCNC(=N)N)C[C@H]1C(=O)N1CC(OCCCNC(=N)N)C[C@H]1C(=O)N1CC(OCC(C)C)C[C@H]1C(N)=O` (stereo not given in full), the MIC is 1 µM (≈ 4.33 µg/mL) in series [1] and 2 µM (≈ 8.66 µg/mL) in series [2].

As for `CC(C)COC1C[C@@H](C(=O)N2CC(OCCCNC(=N)N)C[C@H]2C(=O)N2CC(OCCCNC(=N)N)C[C@H]2C(=O)N2CC(OCC(C)C)C[C@H]2C(=O)N2CC(OCCCNC(=N)N)C[C@H]2C(=O)N2CC(OCCCNC(=N)N)C[C@H]2C(=O)N2CC(OCC(C)C)C[C@H]2C(=O)N2CC(OCCCNC(=N)N)C[C@H]2C(=O)N2CC(OCCCNC(=N)N)C[C@H]2C(=O)N2C[C@@H](OCC(C)C)CC2C(N)=O)N(C(=O)CNC(=O)c2ccc(-c3c4ccc(=O)cc-4oc4cc(O)ccc34)c(C(=O)O)c2)C1` (stereo not given in full), in series [3], the “fold change (FC)” value came out at 3. Moreover, the MIC in series [1] and in series [2] was 60 µM (≈ 143 µg/mL) in each case. Moreover, the Drug uptake entry in series [4] was “Active”.

As to `CC(=O)NCC(=O)N(CCCCC(=O)NCCC(=O)N1CC(OCC(C)C)C[C@H]1C(=O)N1CC(OCCCNC(=N)N)C[C@H]1C(=O)N1CC(OCCCNC(=N)N)C[C@H]1C(=O)N1CC(OCC(C)C)C[C@H]1C(=O)N1CC(OCCCNC(=N)N)C[C@H]1C(=O)N1CC(OCCCNC(=N)N)C[C@H]1C(=O)N1CC(OCC(C)C)C[C@H]1C(=O)N1CC(OCCCNC(=N)N)C[C@H]1C(=O)N1CC(OCCCNC(=N)N)C[C@H]1C(=O)N1CC(OCC(C)C)C[C@H]1C(N)=O)CCCCC(=O)NCCC(=O)N1CC(OCC(C)C)C[C@H]1C(=O)N1CC(OCCCNC(=N)N)C[C@H]1C(=O)N1CC(OCCCNC(=N)N)C[C@H]1C(=O)N1CC(OCC(C)C)C[C@H]1C(=O)N1CC(OCCCNC(=N)N)C[C@H]1C(=O)N1CC(OCCCNC(=N)N)C[C@H]1C(=O)N1CC(OCC(C)C)C[C@H]1C(=O)N1CC(OCCCNC(=N)N)C[C@H]1C(=O)N1CC(OCCCNC(=N)N)C[C@H]1C(=O)N1CC(OCC(C)C)C[C@H]1C(N)=O` (stereo not given in full), the results for the MIC in series [1] and in series [2] were 4 µM (≈ 17.4 µg/mL) and 8 µM (≈ 34.9 µg/mL), respectively.

Take `CC(C)COC1C[C@@H](C(=O)N2CC(OCCCNC(=N)N)C[C@H]2C(=O)N2CC(OCCCNC(=N)N)C[C@H]2C(=O)N2CC(OCC(C)C)C[C@H]2C(=O)N2CC(OCCCNC(=N)N)C[C@H]2C(=O)N2CC(OCCCNC(=N)N)C[C@H]2C(=O)N2CC(OCC(C)C)C[C@H]2C(=O)N2CC(OCCCNC(=N)N)C[C@H]2C(=O)N2CC(OCCCNC(=N)N)C[C@H]2C(=O)N2CC(OCC(C)C)C[C@H]2C(=O)N2CC(OCCCNC(=N)N)C[C@H]2C(=O)N2CC(OCCCNC(=N)N)C[C@H]2C(=O)N2CC(OCC(C)C)C[C@H]2C(N)=O)N(C(=O)CNC(=O)c2ccc(-c3c4ccc(=O)cc-4oc4cc(O)ccc34)c(C(=O)O)c2)C1` (stereo not given in full): the figures for the MIC in series [1] and in series [2] were 4 µM (≈ 11.9 µg/mL) and 12 µM (≈ 35.7 µg/mL), respectively. Further, in series [5], the “fold change (FC)” value is 3.

Turning to `CC(=O)NCC(=O)N(CCCCC(=O)NCCCC(=O)N1CC(OCC(C)C)C[C@H]1C(=O)N1CC(OCCCNC(=N)N)C[C@H]1C(=O)N1CC(OCCCNC(=N)N)C[C@H]1C(=O)N1CC(OCC(C)C)C[C@H]1C(=O)N1CC(OCCCNC(=N)N)C[C@H]1C(=O)N1CC(OCCCNC(=N)N)C[C@H]1C(=O)N1CC(OCC(C)C)C[C@H]1C(=O)N1CC(OCCCNC(=N)N)C[C@H]1C(=O)N1CC(OCCCNC(=N)N)C[C@H]1C(=O)N1CC(OCC(C)C)C[C@H]1C(N)=O)CCCCC(=O)NCCCC(=O)N1CC(OCC(C)C)C[C@H]1C(=O)N1CC(OCCCNC(=N)N)C[C@H]1C(=O)N1CC(OCCCNC(=N)N)C[C@H]1C(=O)N1CC(OCC(C)C)C[C@H]1C(=O)N1CC(OCCCNC(=N)N)C[C@H]1C(=O)N1CC(OCCCNC(=N)N)C[C@H]1C(=O)N1CC(OCC(C)C)C[C@H]1C(=O)N1CC(OCCCNC(=N)N)C[C@H]1C(=O)N1CC(OCCCNC(=N)N)C[C@H]1C(=O)N1CC(OCC(C)C)C[C@H]1C(N)=O` (stereo not given in full), the MIC in series [1] stood at 1 µM (≈ 4.39 µg/mL); in series [2] it was 4 µM (≈ 17.5 µg/mL).

Regarding `CC[C@H](C)[C@H](NC(=O)CN)C(=O)NCC(=O)N[C@@H](C)C(=O)N[C@H](C(=O)N[C@@H](CC(C)C)C(=O)N[C@@H](CCCCN)C(=O)N[C@H](C(=O)N[C@@H](CC(C)C)C(=O)N[C@H](C(=O)N[C@H](C(=O)NCC(=O)N[C@@H](CC(C)C)C(=O)N1CCC[C@H]1C(=O)N[C@@H](C)C(=O)N[C@@H](CC(C)C)C(=O)N[C@H](C(=O)N[C@@H](CO)C(=O)N[C@@H](Cc1c[nH]c2ccccc12)C(=O)N[C@H](C(=O)N[C@@H](CCCCN)C(=O)N[C@@H](CCCNC(=N)N)C(=O)N[C@@H](CCCCN)C(=O)N[C@@H](CCCNC(=N)N)C(=O)N[C@@H](CCC(N)=O)C(=O)N[C@@H](CCC(N)=O)C(N)=O)[C@@H](C)CC)[C@@H](C)CC)[C@@H](C)O)[C@@H](C)O)C(C)C)C(C)C` [MELITTIN], in series [6], the “fold change (FC)” value came to 8. In addition, in series [7], the Activity entry is given as “Toxic”.
